In the RNAGym collection of RNA variant scans (doi:10.1126/science.aae0568):
Fewer inactive variants are shown than the library holds.

B1: tRNA (parent)
chain: GUUCCGUUGGCGUAAUGGUAACGCGUCUCCCUCCUAAGGAGAAGACUGCGGGUUCGAGUCCCGUACGGAACG

Variants of: B1
Experiment: yeast fitness relative to wild type (ratio to wild type); higher = fitter; tRNA-Arg(CCU), competitive growth, 37 C, YPD
Outline: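 Variants of the tRNA-Arg(CCU) gene were chemically synthesised with a 3% per-site mutation rate across 69 sites and placed at the native genomic locus in Saccharomyces cerevisiae. Six parallel replicates of the pooled strains were competed in YPD at 37°C for 24 hours, and gene amplicons from the start and end populations were read by 100-nucleotide paired-end sequencing. Darwinian fitness relative to wild type was derived from changes in genotype frequencies. Genotypes required ≥ 100 starting reads, and estimates < 0.5 were set to 0.5.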

Q: For GUUCCGUUGGCGUAAUGGUAAUGCGUCUCUCUUCUAAGGAGAAGCCUGCGGGUUCGAGUCCCGUCCGGAACG [C22U C30U C33U A45C A65C], which yeast fitness is on record?
A: Its yeast fitness is at most 0.5.

Q: With GUUCCGUUGGCGUAAUGGUAAUGCGUUUCCCUCCUAAGGAGAAGACUGCGGGUUCGUGUCGCGUACGGAACG [C22U C27U A57U C61G] as the variant, how does the yeast fitness read?
A: The yeast fitness was 0.574.

Q: With GUUCCGUUGGCGUAAUGGUAAUGCGUCUCUCUCCUAAGGCGAAGACUGCGGGUUAGAGUCCCGUGCGGAACG [C22U C30U A40C C55A A65G] as the variant, how does the yeast fitness read?
A: The yeast fitness was at most 0.5.

Q: With GUUCCGUUGGCGUAAUGGUAAUGUGUCUCCCUCCUAAGGAGAAGACUGCGGGUUCGACUCCCGUCCGGAACG [C22U C24U G58C A65C] as the variant, how does the yeast fitness read?
A: Its yeast fitness is at most 0.5.

Q: With GUUCCGUUGGCGUAAUGGUAAUGCGUCUUCCUCCUAAGGAAAAGACUGCGGGUUUGAGUCACGUACGGAACG [C22U C29U G41A C55U C61A] as the variant, how does the yeast fitness read?
A: Its yeast fitness is at most 0.5.

Q: Which yeast fitness does the source give for GUUCCGUUGGCGUAAUGGUAAUGCGUGUCCCUCCUAAGGAGAAGACUGCGGGUUCGAGUCCCGUACGGAACG [C22U C27G] here?
A: Its yeast fitness is 0.721.

Q: Which yeast fitness does the source give for GUUCCGUUGGCGUAAUGGUAAUGCGUUUCCCUCCUAAGGAGAAGACUGCGGGUUCGAGUCCCGUACGGAACG [C22U C27U] here?
A: The yeast fitness was 0.713.

Q: With GUUCCGUUGGCGUAAUGGUAAUGCGUCUACCUCCUAAGGAGAAGACUGCGGGUUCGAGUCCCGUACGACACG [C22U C29A G68A A69C] as the variant, how does the yeast fitness read?
A: Its yeast fitness is 0.55.

Q: Which yeast fitness does the source give for GUUCCGUUGGCGUAAUGGUAAUGCGUGUCCCUCCUAGGGAGCAGACUGCGGGUUCGAGUCCCGUACGGAACG [C22U C27G A37G A42C] here?
A: The yeast fitness was at most 0.5.

Q: Which yeast fitness does the source give for GUUCCGUUGGCGUAAUGGUAAUGCGUCUCCCUCCUAAGGAGACGACUGCGGGUUCGAGUCCCGUACGGACCG [C22U A43C A70C] here?
A: Its yeast fitness is 0.643.

Q: For GUUCCGUUGGCGUAAUGGUAAUGAGUUUCCCUCCUAAGGAGAAGACUGCGGGUUCGAGUCCCGUACGGAACG [C22U C24A C27U], which yeast fitness is on record?
A: The yeast fitness was at most 0.5.

Q: Which yeast fitness does the source give for GUUCCGUUGGCGUAAUGGUAAUGCGUCUCCCUCCUAAGGGGAAGACUGCGGGUUCGAGUCUCGUACGGAUCG [C22U A40G C61U A70U] here?
A: The yeast fitness was 0.547.

Q: For GUUCCGUUGGCGUAAUGGUAAUGUGUCUCCCUGCUAAGGAGAAGACUGCGGGUUCGAGUCCCGUACGGAACG [C22U C24U C33G], which yeast fitness is on record?
A: The yeast fitness was 0.502.

Q: With GUUCCGUUGGCGUAAUGGUAAUGCGUCUCCAUCCUACGGAGAAGACCGCGGGUUCGAGUCCCGUACAGAACG [C22U C31A A37C U47C G67A] as the variant, how does the yeast fitness read?
A: The yeast fitness was at most 0.5.

Q: For GUUCCGUUGGCGUAAUGGUAAUGCGUCUCCGUCCUAAGGAGAUGACUGCGGGUUCGAGUACCGUACGGAACG [C22U C31G A43U C60A], which yeast fitness is on record?
A: The yeast fitness was at most 0.5.

Q: Which yeast fitness does the source give for GUUCCGUUGGCGUAAUGGUAAUGCGUCUCCCUCCUAAGGAGAUGACUGCGGGUUCGAGUCCCGUACGGAACG [C22U A43U] here?
A: Its yeast fitness is 0.788.

Q: Which yeast fitness does the source give for GUUCCGUUGGCGUAAUGGUAAUGCGUCUCCCUCCUAAGGAGAGGACUGCGGGUUCGAGUCCCGUACGGAACG [C22U A43G] here?
A: The yeast fitness was 0.835.

Q: Which yeast fitness does the source give for GUUCCGUUGGCGUAAUGGUAAUGAGUCUCCCUCCUAAGGAGUAGACUGUGGGUUCGAGUCUCGUACGGAACG [C22U C24A A42U C49U C61U] here?
A: Its yeast fitness is at most 0.5.

Q: With GUUCCGUUGGCGUAAUGGUAAUGCGUCUCCGUCCUAAGGAGAAGACUCCGGGUUCGAGUCCCGUACGGAACG [C22U C31G G48C] as the variant, how does the yeast fitness read?
A: The yeast fitness was at most 0.5.

Q: Which yeast fitness does the source give for GUUCCGUUGGCGUAAUGGUAAUGCGUCUCCGUCCUAAGGAGAUGACUGCGGGUUCGAGUCCCGUACGGAACG [C22U C31G A43U] here?
A: Its yeast fitness is 0.612.

Q: Which yeast fitness does the source give for GUUCCGUUGGCGUAAUGGUAAUGAGUCGCCCUCCUAAGGAGAAGACUGCGGGUUCGAGUCCCGUACGGAACG [C22U C24A U28G] here?
A: The yeast fitness was 0.542.

Q: For GUUCCGUUGGCGUAAUGGUAAUGCGUCUCUCUCCUAGGGAGAAGACUCCGGGUUGGAGUCCCGUACGGAACG [C22U C30U A37G G48C C55G], which yeast fitness is on record?
A: The yeast fitness was at most 0.5.

Q: With GUUCCGUUGGCGUAAUGGUAAUGUGUCUCCCUCCUAAGGAGAAGGCUGCGGGUUCCAGUCCCGUACGGAACG [C22U C24U A45G G56C] as the variant, how does the yeast fitness read?
A: The yeast fitness was at most 0.5.

Q: For GUUCCGUUGGCGUAAUGGUAAUGCGUCUCCCUCCUAAGGAGAAGACUGCGGGUUCGAGUCCCGUACGGAGCG [C22U A70G], which yeast fitness is on record?
A: The yeast fitness was 0.784.

Q: With GUUCCGUUGGCGUAAUGGUAAUGCGUCUUCCUCCUAAGAAAAAGACUGCGGGUUCGAGUCCCGUACGGAACG [C22U C29U G39A G41A] as the variant, how does the yeast fitness read?
A: Its yeast fitness is at most 0.5.

Q: For GUUCCGUUGGCGUAAUGGUAAUGCGUUUCCCUCCUAAGGAGAAGACUGCGGGUUAGUGUCGCGUACGGAACG [C22U C27U C55A A57U C61G], which yeast fitness is on record?
A: The yeast fitness was at most 0.5.

Q: For GUUCCGUUGGCGUAAUGGUAAUGCGUCUCCUUCCUAAGGAGAAGACGGCGGGUUCGAGUCCCGUACGGAACG [C22U C31U U47G], which yeast fitness is on record?
A: The yeast fitness was at most 0.5.

Q: For GUUCCGUUGGCGUAAUGGUAAUGCGUCUCCGUCCUAAGGAGAAGACUGUGGGUUCGAGUCCCGUAUAGAACG [C22U C31G C49U C66U G67A], which yeast fitness is on record?
A: The yeast fitness was 0.563.

Q: Which yeast fitness does the source give for GUUCCGUUGGCGUAAUGGUAAUGCGUAUCCCUCCUAAGGAGAAGACUGCGGGUUCGAAUCCCGUACGGAACG [C22U C27A G58A] here?
A: The yeast fitness was 0.568.

Q: For GUUCCGUUGGCGUAAUGGUAAUGCGUCUCCCUCCUAAGGUGAAGACUACGGGUUCGAGUCCCGUACGGAACG [C22U A40U G48A], which yeast fitness is on record?
A: The yeast fitness was at most 0.5.

Q: With GUUCCGUUGGCGUAAUGGUAAUGCGUCUCCCUCCUAAGGAGAAGUCUGCGGCUUCGUGUCCCGUACGGAACG [C22U A45U G52C A57U] as the variant, how does the yeast fitness read?
A: Its yeast fitness is at most 0.5.

Q: With GUUCCGUUGGCGUAAUGGUAAUGCGUCUCCCUCCUAAGGAGUAGACUGCGCGUUCGAGUCCCGUACGGAACG [C22U A42U G51C] as the variant, how does the yeast fitness read?
A: The yeast fitness was 0.647.

Q: With GUUCCGUUGGCGUAAUGGUAAUGCGUCUCGCUCCUAAGGAGAAGACUGCGGGUUCGUGUCCCGUACGGAACG [C22U C30G A57U] as the variant, how does the yeast fitness read?
A: Its yeast fitness is at most 0.5.

Q: Which yeast fitness does the source give for GUUCCGUUGGCGUAAUGGUAAUGGGUCUCCCUCCUAAGGAGAAGACUGGGGGUUCAAGUCCCGUACGGAACG [C22U C24G C49G G56A] here?
A: Its yeast fitness is at most 0.5.

Q: For GUUCCGUUGGCGUAAUGGUAAUGCGUCUCCGUCCUAAGGAGAAGACUGCGGGUUCGAGUCCCGUACCGAACG [C22U C31G G67C], which yeast fitness is on record?
A: Its yeast fitness is 0.653.

Q: Which yeast fitness does the source give for GUUCCGUUGGCGUAAUGGUAAUGCGUCUCUCUCCUAAGGAGAAGACAGCGGGUUCGAGUCCCGUACGGAACG [C22U C30U U47A] here?
A: Its yeast fitness is at most 0.5.

Q: With GUUCCGUUGGCGUAAUGGUAAUGCGUCUCCCUCCUAAGGAGGAGACUGCGGGCUGGAGUCCCGUACGGAUCG [C22U A42G U53C C55G A70U] as the variant, how does the yeast fitness read?
A: The yeast fitness was at most 0.5.

Q: Which yeast fitness does the source give for GUUCCGUUGGCGUAAUGGUAAUGCGUCUCGCUCCUAAGGAGAAGACUGCGCGUUCUAGUCCCGUACGGAACG [C22U C30G G51C G56U] here?
A: The yeast fitness was at most 0.5.
